The record followed here is ChEMBL document CHEMBL4706625, “Synthesis of Guaianolide Analogues with a Tunable α-Methylene-γ-lactam Electrophile and Correlating Bioactivity with Thiol Reactivity” (J Med Chem, 2020).

Active and inactive are the calls of the source. The calls are words filed in the database; no cut-off is given here. Some results are limits rather than exact numbers.

Data set [1] has as its system A549. The experiment in a line: Inhibition of TNFalpha-induced canonical NF-kappaB signaling (unknown origin) expressed in human A549 cells at 10 uM […] by NF-kappaB-driven luciferase reporter gene assay. The format is cell-based. Particulars: time 500.0 min. (A reporter such as luciferase makes a cellular process visible.)
In data set [2] the test system is HEK293. Description: Inhibition of TNFalpha-induced canonical NF-kappaB signaling (unknown origin) expressed in HEK293 cells at 7.5 uM pre-incubated for 30 mins followed by TNFalpha stimulation for 8 hrs by NF-kappaB-driven SEAP assay. It is filed as cell-based. Conditions: Homo sapiens, time 510.0 min. In short, it runs like this: (§1)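 HEK293 cells stably carrying an NF-κB-driven SEAP reporter were grown in DMEM with 10% FBS, penicillin/streptomycin and 0.5 mg/mL G418 at 37 °C, 5% CO2. They were seeded at 5,000 cells/well 24 h ahead. Compounds (1–7.5 μM, 0.5% DMSO final) were added for 30 min, then TNF-α at 22.5 ng/mL final for 8 h. Secreted SEAP in the medium was quantified chemiluminescently, relative to the induced control set as 100%.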

In data set [3] the test system is A549. The experiment in a line: Inhibition of TNFalpha-induced canonical NF-kappaB signaling (unknown origin) expressed in human A549 cells at 20 uM […] by NF-kappaB-driven luciferase reporter gene assay. The format is cell-based. Particulars: time 500.0 min.
In data set [4] the test system is HEK293. Description: Inhibition of TNFalpha-induced canonical NF-kappaB signaling (unknown origin) expressed in HEK293 cells assessed as residual NF-kappaB activity at 7.5 uM pre-incubated for 30 mins followed by TNFalpha stimulation for 8 hrs by NF-kappaB-driven SEAP assay. Conditions: Homo sapiens, time 510.0 min.
Data set [5] relates to A549. The experiment in a line: Inhibition of TNFalpha-induced canonical NF-kappaB signaling (unknown origin) expressed in human A549 cells assessed as residual NF-kappaB activity at 20 uM […] followed by TNFalpha stimulation for 8 hrs by NF-kappaB-driven luciferase reporter gene assay. The format is cell-based. Conditions: time 500.0 min.
The test system of data set [6] is A549. Description: Inhibition of TNFalpha-induced canonical NF-kappaB signaling (unknown origin) expressed in human A549 cells assessed as residual NF-kappaB activity at 10 uM […] by NF-kappaB-driven luciferase reporter gene assay. The format is cell-based. Particulars: time 500.0 min.
In data set [7] the test system is HEK293. The experiment in a line: Inhibition of TNFalpha-induced canonical NF-kappaB signaling (unknown origin) expressed in HEK293 cells assessed as residual NF-kappaB activity at 7.5 uM pre-incubated for 30 mins followed by TNFalpha stimulation for 8 hrs by NF-kappaB-driven SEAP assay. It is filed as cell-based. Conditions: Homo sapiens, time 510.0 min. In short, it runs like this:
as §1

A short description of data set [8]: Thiol-reactivity using La antigen containing reactive cysteine C245 at 0.5 mM incubated for 1 hr by MS analysis based ALARM MSPS analysis. Conditions: 500 µM.
The nature of data set [9]: Thiol-reactivity using 13C-labeled La antigen containing reactive cysteine C245 at 400 uM at 37 degreeC for 90 mins in absence of DTT by 2D 1H-13C HMQC ALARM NMR spectroscopy. It is filed as ADME. Conditions: 1.5 h. In short, it runs like this: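 ALARM NMR: compound (400 μM final) was incubated with 13C-methyl-labeled La antigen (50 μM final) at 37 °C for 90 min, without and with 20 mM DTT. Reactivity was scored from 13C-methyl chemical shift changes and attenuation of diagnostic peaks in 1H-13C HMQC spectra without DTT.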

A short description of data set [10]: Toxicity in African green monkey Vero cells assessed as reduction in cell viability incubated for 48 hrs by Alamar blue assay. It is filed as cell-based, Chlorocebus sabaeus. (Resazurin is reduced to fluorescent resorufin, in cell work by metabolically active cells.)

Turning to `C=C1C(=O)N(S(=O)(=O)c2ccc(C)cc2)[C@@H]2C3=C(c4ccccc4)C(=O)CC3=C(C)CC[C@@H]12` (relative stereo), the inhibition in data set [1] and in data set [2] was 100% each time.

On to `C=C1C(=O)N(c2ccccc2)[C@@H]2C3=C(c4ccccc4)C(=O)CC3=C(C)CC[C@@H]12` (relative stereo), for which the inhibition result in [3] and in [4] was “inactive” in each case.

As to `C=C1C(=O)N(C(C)=O)[C@@H]2C3=CC(=O)CC3=C(C)CC[C@@H]12` (relative stereo), the Activity in [5] was 28%; in data set [6], 59%; in data set [7], 19%.

For the molecule `OC(Cn1cncn1)(Cn1cncn1)c1ccc(F)cc1F` [FLUCONAZOLE], the Activity result in data set [8] and in [9] was “Not Active” in each case.

`C=C1C(=O)N(c2ccc(OC)cc2)[C@@H]2C3=C(c4ccccc4)C(=O)CC3=C(C)CC[C@@H]12` (relative stereo): the inhibition entry in [3] and in data set [4] was “inactive” each time.

For `C=C1C(=O)N(c2ccc(C(F)(F)F)cc2)[C@@H]2C3=C(c4ccccc4)C(=O)CC3=C(C)CC[C@@H]12` (relative stereo), the Activity in data set [5] is 21%; in [8], “Not Active”; in [9] it was “Not Active”; in data set [6], 62%; in [7], 44%.

Turning to `C=C1C(=O)N[C@@H]2C3=C(c4ccccc4)C(=O)CC3=C(C)CC[C@@H]12`, the inhibition result in data set [3] is “inactive”.

As for `CCN(CC)c1ccc2c(C)c(-c3ccc(N4C(=O)C=CC4=O)cc3)c(=O)oc2c1`, the outcome in data set [8] and in data set [9] was Active.

On to `C=C1C(=O)N(C)[C@@H]2C3=C(c4ccccc4)C(=O)CC3=C(C)CC[C@@H]12` (relative stereo), for which, in [3], the inhibition result was “inactive”.

As for `C=C1C(=O)N[C@@H]2C3=CC(=O)CC3=C(C)CC[C@@H]12`, the inhibition entry in data set [3] and in data set [4] was “inactive” in each case. In addition, the IC50 at 48 h in data set [10] is more than 200 µM.

For the molecule `C=C1C(=O)O[C@@H]2[C@H]3O[C@]3(C)CC/C=C(\C)CC[C@@H]12`, the Activity in [6] amounted to 53%; in data set [7] it was 20%.

For the molecule `C=C1C(=O)O[C@H]2C3=C(c4ccccc4)C(=O)CC3=C(C)CC[C@H]12`, the outcome in [8] and in data set [9] was Active.

Broadly, the inhibition is the percentage by which the read-out fell short of the control. By IC50 is commonly meant the point on the concentration scale where inhibition reaches its midpoint.
